ChEMBL document CHEMBL3124854, “Synthesis and evaluation of antiproliferative activity of a novel series of hydroxychavicol analogs” (Eur J Med Chem, 2014)

Columns and labels:
[1] = system: HeLa; test: Cytotoxicity against human HeLa cells assessed as growth inhibition after 48 hrs by MTT assay; assay type: functional, cell-based
Summary of the method: (§1)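 MTT proliferation assay: 2 × 10³ cells per well seeded, 24 h incubation, then treated with analogs dissolved in DMSO and diluted in medium at […] for 48 h. Medium then replaced with fresh medium carrying MTT (5 mg/mL stock in PBS). IC50 taken as concentration inhibiting proliferation of 50% cells; SD between batches.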

[2] = system: PC-3; test: Cytotoxicity against human PC3 cells assessed as growth inhibition after 48 hrs by MTT assay; assay type: functional, cell-based; conditions: PC-3, 48 h; summary of the method: as §1

SMILES	IC50 [1]	IC50 [2]
CC(=O)OCCCc1ccc(O)c(O)c1	22 µM	83 µM
C=CC(O)c1ccc(OCc2ccccc2)c(O)c1 (stereo not given)	76 µM	
CCC(OC(C)=O)c1ccc(OC(C)=O)c(OC(C)=O)c1 (stereo not given)	53 µM	42 µM
CCC(OC(C)=O)c1ccc(O)c(OC(C)=O)c1 (stereo not given)	40 µM	48 µM
CC(=O)OC/C=C/c1ccc(OCc2ccccc2)c(OC(C)=O)c1	42 µM	38 µM
COc1cc(CC(COC(C)=O)OC(C)=O)ccc1O (stereo not given)	60 µM	
C=CCOc1ccc(CC(COC(C)=O)OC(C)=O)cc1OC (stereo not given)	96 µM	
CC(=O)OC/C=C/c1ccc(OCc2ccccc2)c(O)c1	13 µM	3.5 µM
C=CCc1ccc(O)c(O)c1 [HYDROXYCHAVICOL]	83 µM	55 µM
